This is an account of results in ChEMBL document CHEMBL1221252, “Novel 1H-pyrrolo[2,3-c]pyridines as acid pump antagonists (APAs)” (Bioorg Med Chem Lett, 2010).

One assay is filed under the species Sus scrofa. In words: Inhibition of pig gastric H(+)/K(+) ATPase at 4 uM. The format is tissue-based. As to conditions: Stomach. In short, it runs like this:
(§1)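 Ion-leaky gastric membrane vesicles enriched in H+/K+-ATPase, prepared from pig stomach. Lyophilized vesicles in 5 mM PIPES/Tris pH 6.1 preincubated 5 min with compound, then buffer with or without K+ added. ATP substrate added, 30 min at 37 °C. Stopped with colorimetric reagent; Pi read at 620 nm. Activity taken as K+-stimulated Pi production (with minus without K+); IC50 from % inhibition by Litchfield–Wilcoxon.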
The term inhibition denotes how much of the control response was suppressed. A high value points to a strong effect. In the case of `Cc1[nH]c2c(OCc3ccc(F)cc3)nccc2c1C`, the inhibition is 60.3%. `Cc1c(C)n(Cc2ccccc2)c2c(OCc3ccc(F)cc3)nc(C(N)=O)cc12` had an inhibition of 16.1%.

In turn, `Cc1[nH]c2c(OCc3ccccc3F)nccc2c1C` showed an inhibition of 32.1%.

`C=CCn1c(C)c(C)c2cc(C(=O)NC)nc(OCc3ccc(F)cc3)c21` returned an inhibition of 78.4%. `C=CCn1c(C)c(C)c2cc(C(N)=O)nc(OCc3ccc(F)cc3)c21` gave an inhibition of 80.3%. On the same count and under the same terms, the result for `Cc1[nH]c2c(OCc3ccccc3)nccc2c1C` reads 50.9%.

Biological target in another assay: not listed separately
In words: Inhibition of pig gastric H(+)/K(+) ATPase. In kind it is tissue-based, Sus scrofa, Stomach.
Details: not given
A digest of the protocol:
as §1
Usually IC50 stands for the concentration at which inhibition is half-maximal. A low value points to higher potency. Consider `Cc1c(C)n(CC(C)C)c2c(OCc3ccc(Cl)cc3)nccc12`, for which the IC50 came out at 0.205 µM. `Cc1c(C)n(CC(C)C)c2c(OCc3ccc(F)cc3)nccc12` had an IC50 of 0.196 µM. Compound `C=CCn1c(C)c(C)c2cc(C(=O)Nc3ccncc3)nc(OCc3ccc(F)cc3)c21` showed an IC50 of 0.735 µM. On the same count and under the same terms, the result for `Cc1c(C)n(Cc2ccccc2)c2c(OCc3ccc(Cl)cc3)nccc12` reads 0.187 µM; that for `Cc1c(C)n(Cc2ccccc2)c2c(OCc3ccc(F)cc3)nc(C(=O)NC3CC3)cc12`, 0.738 µM. In turn, `C=CCn1c(C)c(C)c2ccnc(OCc3ccc(F)cc3)c21` yielded an IC50 of 0.125 µM.

Take `C=CCn1c(C)c(C)c2cc(C(=O)NC3CC3)nc(OCc3ccc(F)cc3)c21`: the IC50 stood at 0.408 µM. On to `Cc1c(C)n(Cc2ccccc2)c2c(OCc3ccc(F)cc3)nc(C(=O)N3CCOCC3)cc12`, for which the IC50 is 0.029 µM. As for `CCCn1c(C)c(C)c2ccnc(OCc3ccc(F)cc3)c21`, it took 0.302 µM to reach half-maximal inhibition (IC50).

In turn, `Cc1c(C)n(Cc2ccccc2)c2c(OCc3ccc(F)cc3)nc(C(=O)N(C)C)cc12` registered an IC50 of 0.028 µM. Compound `Cc1c(C)n(CC2CC2)c2c(OCc3ccc(F)cc3)nccc12` yielded an IC50 of 0.181 µM.

With `Cc1c(C)n(CC2OCCO2)c2c(OCc3ccc(F)cc3)nccc12`, the IC50 stood at 0.173 µM.

The species named for the next assay is Sus scrofa. The experiment in a line: Inhibition of pig gastric H(+)/K(+) ATPase at 1 uM. The format is tissue-based. As to conditions: Stomach. A digest of the protocol:
as §1
In the case of `CNC(=O)c1cc2c(C)c(C)n(Cc3ccccc3)c2c(OCc2ccc(F)cc2)n1`, the inhibition was determined as 39.4%.
